According to ChEMBL document CHEMBL1123757, “Selective thromboxane synthetase inhibitors and antihypertensive agents. New derivatives of 4-hydrazino-5H-pyridazino[4,5-b]indole, 4-hydrazinopyridazino[4,5-a]indole, and related compounds” (J Med Chem, 1987):
Calls of active or inactive are those of the source. The rule behind the calls is not given here.

What was measured:
Cavia porcellus [1] = test: Ex vivo inhibition of platelet aggregation induced by AA at 100 mg/kg; format: functional
Summary of the method: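 Fasted male or female guinea pigs (250–300 g, five per group) dosed orally in normal saline or saline with 0.2% (carboxymethyl)cellulose/1.0% Tween 80; controls given vehicle. Under ether, cardiac blood collected into 3.8% citrate. PRP adjusted to […] and aggregation induced by ADP (second wave) or AA, read by absorbance aggregometry. PGE2 and TXB2 measured by RIA.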

Rattus norvegicus [2] = species on record: Rattus norvegicus; details: Artery, 1 mg/kg
Rattus norvegicus [3] = species on record: Rattus norvegicus; details: Heart, 1 mg/kg
Rattus norvegicus [4] = test: Antihypertensive activity in spontaneously hypertensive rats (SHR) measured by percentage fall in cardiac rhythm (CR) at 1 mg/kg administered intraperitoneally at 5 h; format: functional, Heart; details: route intraperitoneal
Summary of the method: (§1)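 Unanesthetized Okamoto-strain SHR, male and female, 8 weeks old, 300–350 g, systolic pressure ≥190 mmHg, heart rate 400–650 beats/min; five animals per dose. Given ip at 2.5 mL/kg, dissolved or suspended in normal saline or saline with 0.2% (carboxymethyl)cellulose and 1.0% Tween 80. Tail AP and CR recorded by mechanical transduction at set times; reported as percentage fall from control.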

Rattus norvegicus [5] = test: Antihypertensive activity in spontaneously hypertensive rats (SHR) measured by percentage fall in arterial pressure (AP) at 1 mg/kg administered intraperitoneally at 24 h;No significance; format: functional, organism-based; parameters: dose 1 mg/kg; details: Artery; summary of the method: as §1
Rattus norvegicus [6] = test: Percent increase in cardiac rhythm, directly measured on carotid (iv on the jugular vein) of spontaneously hypertensive rats at 1 mg/kg after 30 minutes; details: Heart, 0.5 h, read-out: Inhibition
Rattus norvegicus [7] = species on record: Rattus norvegicus; details: Heart, 1 mg/kg; remark: listed apart in the source
Rattus norvegicus [8] = test: Antihypertensive activity in spontaneously hypertensive rats (SHR) measured by percentage fall in arterial pressure (AP) at 1 mg/kg administered intraperitoneally at 1 h; format: functional, Artery; details: route intraperitoneal; summary of the method: as §1
Rattus norvegicus [9] = test: Percent fall in systolic blood pressure, directly measured on carotid (iv on the jugular vein) of spontaneously hypertensive rats at 1 mg/kg after 30 minutes; format: functional, Artery
Summary of the method: (§2)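 Anesthetized (sodium pentobarbital, 70 mg/kg) male and female Okamoto SHR, 8 weeks old, 300–350 g. Given iv into the jugular vein in normal saline. Arterial pressure and cardiac rhythm are recorded directly from the carotid by polygraph at set times after dosing. Each is expressed as percent change from the pre-dose control value.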

Cavia porcellus [10] = species on record: Cavia porcellus; details: 30 mg/kg
Homo sapiens [11] = species on record: Homo sapiens; test: In vitro inhibition of platelet aggregation induced by AA (PRP incubated for 60 minutes at 37 degree C) at 10e-5 M;No significance; format: functional
Summary of the method: (§3)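 Human venous blood anticoagulated with 3.8% sodium citrate (1:9). PRP from centrifugation at 800 rpm for 10 min at room temperature. Count adjusted with PPP to […]. Compound in saline with 10% ethylene glycol is added to PRP and incubated at 37 °C before the agonist. Agonists: ADP 2×10^-5 M, AA 0.6 mM, PGH2 2.8 μM, adrenaline 0.6 μM. Born absorbance aggregometry; n = 5.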

Cavia porcellus [12] = species on record: Cavia porcellus; details: 50 mg/kg
Rattus norvegicus [13] = test: Antihypertensive activity in spontaneously hypertensive rats (SHR) measured by percentage fall in arterial pressure (AP) at 1 mg/kg administered intraperitoneally at 3 h; format: functional, Artery; details: route intraperitoneal; summary of the method: as §1
Homo sapiens [14] = species on record: Homo sapiens; test: In vitro inhibition of platelet aggregation induced by ADP-II (PRP incubated for 5 minutes at 37 degree C) at 10e-5 M;No significance; format: functional; summary of the method: as §3
Rattus norvegicus [15] = species on record: Rattus norvegicus; details: Artery, 1 mg/kg; remark: listed apart in the source
Rattus norvegicus [16] = species on record: Rattus norvegicus; details: Heart, 1 mg/kg; remark: listed apart in the source
Rattus norvegicus [17] = test: Percent fall in systolic blood pressure, directly measured on carotid (iv on the jugular vein) of spontaneously hypertensive rats at 1 mg/kg after 60 minutes; format: functional, Artery; summary of the method: as §2
Cavia porcellus [18] = species on record: Cavia porcellus; details: 100 mg/kg
Rattus norvegicus [19] = test: Percent fall in systolic blood pressure, directly measured on carotid (iv on the jugular vein) of spontaneously hypertensive rats at 1 mg/kg after 120 minutes; format: functional, Artery; summary of the method: as §2
Rattus norvegicus [20] = test: Percent fall in systolic blood pressure, directly measured on carotid (iv on the jugular vein) of spontaneously hypertensive rats at 1 mg/kg after 75 minutes; format: functional, Artery; summary of the method: as §2
Cavia porcellus [21] = species on record: Cavia porcellus; details: 30 mg/kg; remark: listed apart in the source
Homo sapiens [22] = species on record: Homo sapiens; details: 10e-5 M
Rattus norvegicus [23] = test: Percent fall in systolic blood pressure, directly measured on carotid (iv on the jugular vein) of spontaneously hypertensive rats at 1 mg/kg after 5 minutes; format: functional, Artery; summary of the method: as §2
Rattus norvegicus [24] = test: Percent fall in systolic blood pressure, directly measured on carotid (iv on the jugular vein) of spontaneously hypertensive rats at 1 mg/kg after 15 minutes; format: functional, Artery; summary of the method: as §2
Rattus norvegicus [25] = species on record: Rattus norvegicus; details: Heart, 1 mg/kg; remark: listed apart in the source
Cavia porcellus [26] = species on record: Cavia porcellus; details: 50 mg/kg; remark: listed apart in the source
Rattus norvegicus [27] = test: Antihypertensive activity in spontaneously hypertensive rats (SHR) measured by percentage fall in cardiac rhythm (CR) at 1 mg/kg administered intraperitoneally at 3 h; format: functional, Heart; details: route intraperitoneal; summary of the method: as §1
Homo sapiens [28] = species on record: Homo sapiens; details: 10e-5 M; remark: listed apart in the source
Rattus norvegicus [29] = test: Antihypertensive activity in spontaneously hypertensive rats (SHR) measured by percentage fall in cardiac rhythm (CR) at 1 mg/kg administered intraperitoneally at 1 h; format: functional, Heart; details: route intraperitoneal; summary of the method: as §1

SMILES: Cl.NNc1nncc2ccccc12 [HYDRALAZINE HYDROCHLORIDE]
- inhibition in vivo at 100 mg/kg (Cavia porcellus [1]): 75%
- inhibition (Rattus norvegicus [2]): inactive
- Decrease in CR (Rattus norvegicus [3]): inactive
- Decrease in CR (Rattus norvegicus [4]): -2%
- Decrease in AP (Rattus norvegicus [5]): inactive
- inhibition in vivo at 1 mg/kg (Rattus norvegicus [6]): 20%
- inhibition (Rattus norvegicus [7]): inactive
- Decrease in AP (Rattus norvegicus [8]): 20%
- Decrease in blood pressure (Rattus norvegicus [9]): 48%
- inhibition (Cavia porcellus [10]): inactive
- inhibition (Homo sapiens [11]): inactive
- inhibition (Cavia porcellus [12]): inactive
- Decrease in AP (Rattus norvegicus [13]): 20%
- inhibition (Homo sapiens [14]): inactive
- Decrease in blood pressure (Rattus norvegicus [15]): inactive
- Decrease in blood pressure (Rattus norvegicus [16]): inactive
- Decrease in blood pressure (Rattus norvegicus [17]): 52%
- Inhibition % (Cavia porcellus [18]): inactive
- Decrease in blood pressure (Rattus norvegicus [19]): 20%
- Decrease in blood pressure (Rattus norvegicus [20]): 60%
- inhibition (Cavia porcellus [21]): inactive
- Increase (Homo sapiens [22]): inactive
- Decrease in blood pressure (Rattus norvegicus [23]): 40%
- Decrease in blood pressure (Rattus norvegicus [24]): 48%
- inhibition (Rattus norvegicus [25]): inactive
- inhibition (Cavia porcellus [26]): inactive
- Decrease in CR (Rattus norvegicus [27]): -5%
- inhibition (Homo sapiens [28]): inactive
- Decrease in CR (Rattus norvegicus [29]): -7%
